{"data": "Measured values collected from several papers", "target": "Serine/threonine-protein kinase Chk1 (CHEK1, Homo sapiens, UniProt O14757)", "One construct used (O14757 1-476)": "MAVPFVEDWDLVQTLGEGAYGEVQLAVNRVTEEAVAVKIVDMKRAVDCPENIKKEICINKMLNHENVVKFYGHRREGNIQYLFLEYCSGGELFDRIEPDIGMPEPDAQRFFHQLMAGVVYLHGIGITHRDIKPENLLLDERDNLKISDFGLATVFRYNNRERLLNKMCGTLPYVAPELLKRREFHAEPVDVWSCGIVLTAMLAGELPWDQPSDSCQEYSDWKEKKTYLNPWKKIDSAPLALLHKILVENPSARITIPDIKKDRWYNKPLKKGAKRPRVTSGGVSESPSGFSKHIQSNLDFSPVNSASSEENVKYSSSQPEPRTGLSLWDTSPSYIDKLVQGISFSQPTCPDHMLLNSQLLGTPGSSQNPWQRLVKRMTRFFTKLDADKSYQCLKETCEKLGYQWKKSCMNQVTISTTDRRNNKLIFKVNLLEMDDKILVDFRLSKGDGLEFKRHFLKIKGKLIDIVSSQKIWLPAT", "note": "Compare with care: the assays were run in different laboratories."}
{"SMILES": "CNC(=O)Nc1ccc2c(c1)[C@@]1(CC2)OC(=O)N(CC(=O)N(Cc2ccc(F)cc2)[C@@H](C)C(F)(F)F)C1=O", "read-out": "cell-free assay", "method": "competition with immobilised ligand", "tested at": "1 µM", "endpoint": "remaining binding", "value": "100%"}
{"SMILES": "Cc1cc(NC(=O)c2cccc3cc(-c4cccc5[nH]nc(N)c45)ccc23)ccc1F", "read-out": "enzyme activity", "mode": "inhibitor", "tested at": "0.1 µM", "endpoint": "activity vs control", "value": "96%"}
{"SMILES": "Cc1ccc(NC(=O)c2ccc(C)c(C(F)(F)F)c2)cc1C#Cc1nn(C2CCC(O)CC2)c2ncnc(N)c12 (stereo not drawn)", "read-out": "cell-free assay", "tested at": "10 µM", "endpoint": "remaining signal", "value": "114%"}
{"SMILES": "Cc1ccc(C(=O)Nc2ccc(CN3CCN(C)CC3)c(C(F)(F)F)c2)cc1C#Cc1cnc2cccnn12", "read-out": "enzyme activity", "mode": "inhibitor", "tested at": "23.5 nM", "endpoint": "remaining activity", "value": "96%"}
{"SMILES": "C[C@@H]1CCN(C(=O)CC#N)C[C@@H]1N(C)c1ncnc2[nH]ccc12", "read-out": "cell-free assay", "mode": "inhibitor", "tested at": "0.5 µM", "endpoint": "remaining signal", "value": "94.1%"}
{"SMILES": "COCCOc1nc(-c2ccc(Cl)nc2)nc2c1CN(C(=O)c1ncn3ccccc13)CC2", "read-out": "cell-free assay", "method": "competition with immobilised ligand", "tested at": "0.1 µM", "endpoint": "remaining binding", "value": "100%"}
{"SMILES": "O=C(Nc1cnn(-c2csc(C(=O)NC3COC3)c2)c1)Nc1c(F)cccc1Cl", "read-out": "enzyme activity", "mode": "inhibitor", "tested at": "5 µM", "endpoint": "remaining activity", "value": "141%"}
{"SMILES": "CN(C)CC#Cc1ccc(OCCCc2sc(N3CCc4cccc(C(=O)Nc5nc6ccccc6s5)c4C3)nc2C(=O)O)c(F)c1", "read-out": "cell-free assay", "method": "competition with immobilised ligand", "tested at": "1 µM", "endpoint": "remaining binding", "value": "89%"}
{"SMILES": "Nc1nc(NC2CCCCC2)sc1C(=O)c1ccccc1", "read-out": "enzyme activity", "mode": "inhibitor", "tested at": "10 µM", "endpoint": "remaining activity", "value": "96%"}
{"SMILES": "C[C@@]1(Cc2ccc(C#N)cc2)C(=O)N(c2cc(Cl)cc(Cl)c2)c2ncc(C(=O)NC3(c4nc(C5CCC5)no4)CC3)n21", "read-out": "cell-free assay", "method": "competition with immobilised ligand", "tested at": "1 µM", "endpoint": "remaining binding", "value": "90%"}
{"SMILES": "CC(C)(C)c1nc2c(s1)c1nc(N)ncc1c1ccc(NS(=O)(=O)c3c(F)cccc3F)c(F)c12", "read-out": "enzyme activity", "mode": "inhibitor", "method": "radiometric", "tested at": "1 µM", "endpoint": "remaining activity", "value": "94%"}
{"SMILES": "CC(C)(C)C(=O)c1sc(NC2CCCCC2)nc1N", "read-out": "enzyme activity", "mode": "inhibitor", "tested at": "10 µM", "endpoint": "remaining activity", "value": "80%"}
{"SMILES": "Nc1cnc(N2CCc3cc(S(=O)(=O)Nc4c(F)cc(Cl)cc4F)cc(N4CCCC4=O)c32)nc1", "read-out": "cell-free assay", "method": "competition with immobilised ligand", "tested at": "1 µM", "endpoint": "remaining binding", "value": "95%"}
{"SMILES": "COc1cc2c(Nc3ccc(Br)cc3F)ncnc2cc1OCC1CCN(C)CC1", "read-out": "cell-free assay", "tested at": "0.5 µM", "endpoint": "remaining signal", "value": "94.4%"}
{"SMILES": "Oc1cccc(-c2nc(N3CCOCC3)c3oc4ncccc4c3n2)c1", "read-out": "enzyme activity", "mode": "inhibitor", "tested at": "10 µM", "endpoint": "remaining activity", "value": "115%"}
{"SMILES": "CC(C)(O)[C@H]1CC[C@H](Nc2ccc3ncc(-c4cccc(C(F)(F)F)c4)n3n2)CC1", "read-out": "enzyme activity", "mode": "inhibitor", "tested at": "1 µM", "endpoint": "remaining activity", "value": "94.2%"}
{"SMILES": "O=C(NS(=O)(=O)c1ccc(NCC2CCOCC2)c([N+](=O)[O-])c1)c1ccc(N2CCN(Cc3ccc(C(F)(F)F)cc3-c3ccc(Cl)cc3)CC2)cc1Oc1cnc2[nH]ccc2c1", "read-out": "cell-free assay", "method": "competition with immobilised ligand", "tested at": "1 µM", "endpoint": "remaining binding", "value": "100%"}
{"SMILES": "Cc1ccc(NC(=O)c2ccc(CN3CCN(C)CC3)cc2)cc1Nc1nc(-c2cccnc2)cs1", "read-out": "cell-free assay", "tested at": "0.5 µM", "endpoint": "remaining signal", "value": "110%"}
{"SMILES": "COc1cc(Cl)c(C(=O)N[C@@H](CN[C@H]2CC[C@@H](N)CC2)Cc2ccc(C#N)cc2)cc1-c1ccc(CN[C@H](C)c2ccc(C)cc2)o1", "read-out": "enzyme activity", "mode": "inhibitor", "tested at": "1 µM", "endpoint": "remaining activity", "value": "100%"}
{"SMILES": "O=C(Nc1cnn(-c2csc(C(=O)NC3COC3)c2)c1)Nc1ccccc1Cl", "read-out": "enzyme activity", "mode": "inhibitor", "tested at": "5 µM", "endpoint": "remaining activity", "value": "98.7%"}
{"SMILES": "C#Cc1cccc(Nc2ncnc3cc(OCCOC)c(OCCOC)cc23)c1", "read-out": "cell-free assay", "tested at": "0.5 µM", "endpoint": "remaining signal", "value": "95.1%"}
{"SMILES": "COc1cc(Nc2cnc(C#N)c(O[C@H](C)CN(C)C)n2)ncc1-c1cnn(C)c1", "read-out": "enzyme activity", "mode": "inhibitor", "method": "radiometric", "tested at": "10 µM", "endpoint": "remaining activity", "value": "6%"}
{"SMILES": "CS(=O)(=O)NCC[C@H](NC(=O)c1cncc2c1cnn2-c1ccc(F)cc1)c1ccnc(S(C)(=O)=O)c1", "read-out": "cell-free assay", "method": "competition with immobilised ligand", "tested at": "1 µM", "endpoint": "remaining binding", "value": "97%"}
{"SMILES": "O=C1Nc2ccc(Cl)cc2C1=Cc1cc(Cl)c(O)c(Cl)c1", "read-out": "cell-free assay", "tested at": "0.5 µM", "endpoint": "remaining signal", "value": "86.4%"}
